# Test results: ChEMBL document CHEMBL1145101, “Macrocyclization in the design of Grb2 SH2 domain-binding ligands exhibiting high potency in whole-cell systems” (J Med Chem, 2003)
# What was measured:
# MDA-MB-453 = test: (§1) Growth inhibition against MDA-453 breast cancer cells; assay type: functional, cell-based; conditions: Homo sapiens
# How it was run: (§2)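 MDA-453 cells seeded at 500 per well and kept in IMEM with 10% fetal bovine serum at 37 °C under 5% CO₂. Inhibitor dilutions were added, with fresh drug solution each day for 5 days. Growth was read by MTT (0.5 mg/mL, 4 h), then medium removed and dissolved cells read at 570 nm. Results are expressed as percent of no-drug control.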
# [1] = target: Growth factor receptor-bound protein 2 (Homo sapiens, UniProt P62993); test: Inhibition against Growth factor receptor bound protein 2 binding using ELISA technique
# How it was run: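 Competition ELISA: biotinylated SHC-derived Grb2 SH2-binding phosphopeptide bound at 20 ng/mL to plates overnight, then blocked with 5% BSA in TBS. Recombinant Grb2 SH2-GST fusion was preincubated with serial inhibitor dilutions, then added. After washing with 0.1% BSA/TBS, bound protein was detected with anti-GST and alkaline phosphatase-conjugated secondary, using p-nitrophenyl phosphate colorimetry. Each compound had at least three determinations, with a positive control.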
# [2] = as §1; assay type: functional, cell-based; conditions: Homo sapiens, Cancer cell lines; how it was run: as §2
IC50 (MDA-MB-453) [nM],IC50 [1] [nM],Compound,IC50 [2] [nM]
8000,8,CC1(C)NC(=O)[C@@H](CC(=O)O)[C@@H](c2ccc(CP(=O)(O)O)cc2)/C=C/C[C@@H](CC2=c3ccccc3=CCC2)CNC(=O)[C@H](CC(N)=O)NC1=O,–
> 50000,> 10000,NC(=O)C[C@@H]1NC(=O)C2(CCCCC2)NC(=O)C[C@@H](c2ccc(CP(=O)(O)O)cc2)C/C=C/C[C@@H](Cc2cccc3ccccc23)CNC1=O,–
–,–,NC(=O)C[C@H](NC(=O)C1(NC(=O)[C@H](Cc2ccc(CP(=O)(O)O)cc2)NC(=O)C(=O)O)CCCCC1)C(=O)NCCCC1=c2ccccc2=CCC1,5000
–,20,NC(=O)C[C@@H]1NC(=O)C2(CCCCC2)NC(=O)C[C@@H](c2ccc(CP(=O)(O)O)cc2)/C=C/C[C@@H](CC2=c3ccccc3=CCC2)CNC1=O,–
800,2,NC(=O)C[C@@H]1NC(=O)C2(CCCCC2)NC(=O)[C@@H](CC(=O)O)[C@@H](c2ccc(CP(=O)(O)O)cc2)/C=C/C[C@@H](CC2=c3ccccc3=CCC2)CNC1=O,–
